The record followed here is ChEMBL document CHEMBL3046654, “Penoxsulam--structure-activity relationships of triazolopyrimidine sulfonamides” (Bioorg Med Chem, 2009).

The subject of one series is Pontederia vaginalis. Briefly: Post-emergence herbicidal activity against three-leaf stage Monochoria vaginalis under green-house condition by water injection treatment method. In kind it is functional. The essentials: (§1)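 Greenhouse paddy test. Seed was sown on saturated Metro Mix, covered with about 0.5 cm mix and held 48 h dark at 30 °C, 95% RH; about 15 d from seed soaking to treatment. Treatment solution was injected into the water. Rates were set per pot surface area, with serial rates made by halving the volume delivered. Held at 16 h day length, 29 °C.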

Series [1] concerns Oryza sativa. Briefly: Phytotoxicity against three-leaf stage Oryza sativa (rice) under green-house condition by water injection treatment method. The format is organism-based. The essentials:
as §1

For series [2], the system named is Schoenoplectiella juncoides. The series can be described thus: Post-emergence herbicidal activity against three-leaf stage Schoenoplectiella juncoides under green-house condition by water injection treatment method. In kind it is functional. An outline of the steps: as §1
For another series, the system named is Cyperus difformis. Briefly: Post-emergence herbicidal activity against three-leaf stage Cyperus difformis under green-house condition by water injection treatment method. In kind it is functional. An outline of the steps: as §1
For series [3], the system named is Echinochloa crus-galli. The series can be described thus: Post-emergence herbicidal activity against three-leaf stage Echinochloa crus-galli (barnyard grass) under green-house condition by water injection treatment method. In kind it is functional. The essentials: as §1
In another series the test system is Avena fatua. The series can be described thus: Post-emergence herbicidal activity against Avena fatua compound treated as foliar application measured after 2 weeks. The format is functional. An outline of the steps: (§2)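 Greenhouse post-emergence foliar screen in 64 cm² pots. Seed treatments were used on some species to aid germination. Plants were grown 7–21 days at 23–29 °C day/22–28 °C night under a 15 h photoperiod. Sprayed at 2–12 cm height and the 1–4 true leaf stage.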

For the next series, the system named is Sorghum halepense. The series can be described thus: Post-emergence herbicidal activity against Sorghum halepense (Johnson grass) compound treated as foliar application measured after 2 weeks. The format is functional. An outline of the steps: as §2
The next series concerns Setaria faberi. Briefly: Post-emergence herbicidal activity against Setaria faberi (Giant Foxtail) compound treated as foliar application measured after 2 weeks. The format is functional. An outline of the steps: as §2
A further series concerns Veronica hederifolia. The series can be described thus: Post-emergence herbicidal activity against Veronica hederifolia compound treated as foliar application measured after 2 weeks. The format is functional. An outline of the steps:
as §2

A further series concerns Helianthus. The series can be described thus: Post-emergence herbicidal activity against Helianthus spp. compound treated as foliar application measured after 2 weeks. In kind it is functional. An outline of the steps: as §2
In the next series the test system is Digitaria sanguinalis. The series can be described thus: Post-emergence herbicidal activity against Digitaria sanguinalis (hairy crabgrass) compound treated as foliar application measured after 2 weeks. In kind it is functional. The essentials:
as §2

Series [4] can be described thus: Inhibition of acetolactatae synthase. The settings on record: read-out: I50. An outline of the steps:
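Barley ALS: etiolated shoots of 5–6 d old Hector Spring barley homogenized at 0–4 °C in 20 mM HEPES pH 7.2, 1 mM EDTA, 5 mM DTT, then 33% (NH4)2SO4 cut. Reaction: 20 mM HEPES pH 7.2, 5 mM MgCl2, 0.25 mM TPP, FAD, 22.5 mM pyruvate, 0.7% DMSO final, 37 °C, 30 min. Acid decarboxylation to acetoin, then creatine/1-naphthol colour read at 530 nm. Reported as I50 (nM).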

Another series relates to Amaranthus retroflexus. The series can be described thus: Post-emergence herbicidal activity against Amaranthus retroflexus compound treated as foliar application measured after 2 weeks. In kind it is functional. An outline of the steps: as §2
For the next series, the system named is Chenopodium album. Briefly: Post-emergence herbicidal activity against Chenopodium album compound treated as foliar application measured after 2 weeks. In kind it is functional. The essentials: as §2
The subject of a further series is Ipomoea hederacea. The series can be described thus: Post-emergence herbicidal activity against Ipomoea hederacea (ivy-leaved morning glory) compound treated as foliar application measured after 2 weeks. The format is functional. An outline of the steps: as §2
Series [5] deals with Echinochloa crus-galli. The series can be described thus: Post-emergence herbicidal activity against Echinochloa crus-galli (barnyard grass) compound treated as foliar application measured after 2 weeks. The format is functional. The essentials:
as §2

The subject of another series is Fallopia convolvulus. Briefly: Post-emergence herbicidal activity against Fallopia convolvulus compound treated as foliar application measured after 2 weeks. The format is functional. An outline of the steps:
as §2

In another series the test system is Abutilon theophrasti. Briefly: Post-emergence herbicidal activity against Abutilon theophrasti (velvetleaf) compound treated as foliar application measured after 2 weeks. In kind it is functional. An outline of the steps: as §2
Series [6] concerns Oryza sativa. Briefly: Phytotoxicity against Oryza sativa (rice). The format is organism-based. The settings on record: in vivo.
In the next series the test system is Datura stramonium. Briefly: Post-emergence herbicidal activity against Datura stramonium compound treated as foliar application measured after 2 weeks. The format is functional. The essentials:
as §2

A further series relates to Alopecurus. Briefly: Post-emergence herbicidal activity against Alopecurus spp. compound treated as foliar application measured after 2 weeks. In kind it is functional. An outline of the steps:
as §2

The subject of the next series is Ipomoea. Briefly: Post-emergence herbicidal activity against Ipomoea spp. compound treated as foliar application measured after 2 weeks. The format is functional. An outline of the steps:
as §2

In a further series the test system is Xanthium strumarium. Briefly: Post-emergence herbicidal activity against Xanthium strumarium (cocklebur) compound treated as foliar application measured after 2 weeks. In kind it is functional. The essentials:
as §2

A further series has as its system Stellaria media. The series can be described thus: Post-emergence herbicidal activity against Stellaria media compound treated as foliar application measured after 2 weeks. In kind it is functional. The essentials: as §2

On to `COc1cnc(OC)n2nc(NS(=O)(=O)c3c(OCC(F)(F)F)cccc3C(F)(F)F)nc12`, for which the GR80 was found to be 5 gAi/ha with Pontederia vaginalis, 21 gAi/ha in series [2], 36 gAi/ha in the series with Cyperus difformis and 19 gAi/ha with Echinochloa crus-galli [3]. This compound also returned a GR20 in the series on Oryza sativa [1] of 51 gAi/ha.
As for `COc1nccc2nc(NS(=O)(=O)c3c(Cl)cccc3Cl)nn12`, the GR80 was 500 ppm with Avena fatua; 500 ppm in the series on Sorghum halepense; 500 ppm in the series on Setaria faberi; 475 ppm in the series with Veronica hederifolia; 475 ppm in the series with Helianthus; 500 ppm in the series with Digitaria sanguinalis. In addition, the GR80 turned out to be 475 ppm in the series with Amaranthus retroflexus; 475 ppm in the series on Chenopodium album; 475 ppm with Ipomoea hederacea; 500 ppm in the series on Echinochloa crus-galli [5]; 475 ppm with Fallopia convolvulus; 475 ppm in the series with Abutilon theophrasti. The GR80 worked out at 475 ppm with Datura stramonium; 500 ppm in the series with Alopecurus; 475 ppm in the series on Ipomoea; 475 ppm with Xanthium strumarium; 475 ppm with Stellaria media. Besides, the IC50 in [4] was 1040 nM. The compound also gave a GR20 with Oryza sativa [6] of 500 ppm.
As to `COc1cnc(OC)n2nc(NS(=O)(=O)c3c(Cl)cccc3Cl)nc12`, the GR80 in the series with Avena fatua was determined as 8 ppm; in the series on Sorghum halepense it was 8 ppm; in the series on Setaria faberi, 8 ppm; with Veronica hederifolia, 2 ppm; with Helianthus, 2 ppm; in the series on Digitaria sanguinalis, 8 ppm. In addition, the GR80 in the series on Amaranthus retroflexus was determined as 2 ppm; with Chenopodium album it was 2 ppm; in the series on Ipomoea hederacea, 2 ppm; in the series on Echinochloa crus-galli [5], 4 ppm; with Fallopia convolvulus, 2 ppm; in the series with Abutilon theophrasti, 2 ppm. Also, the GR80 in the series on Datura stramonium was 2 ppm; in the series on Alopecurus, 8 ppm; in the series with Ipomoea, 2 ppm; with Xanthium strumarium, 2 ppm; with Stellaria media, 2 ppm. Besides, the IC50 in [4] was 0.6 nM. The GR20 with Oryza sativa [6] was 8 ppm.
Turning to `COc1ncc(Cl)c2nc(NS(=O)(=O)c3c(Cl)cccc3Cl)nn12`, the GR80 is recorded as 4 ppm with Avena fatua; 4 ppm with Sorghum halepense; 4 ppm with Setaria faberi; 1 ppm in the series on Veronica hederifolia; 1 ppm in the series on Helianthus; 4 ppm in the series on Digitaria sanguinalis. Besides, the GR80 in the series with Amaranthus retroflexus is given as 1 ppm; in the series on Chenopodium album it was 1 ppm; in the series on Ipomoea hederacea, 1 ppm; in the series with Echinochloa crus-galli [5] it was 4 ppm; with Fallopia convolvulus it was 1 ppm; in the series with Abutilon theophrasti it was 1 ppm. Further, the GR80 worked out at 1 ppm in the series with Datura stramonium; 4 ppm in the series on Alopecurus; 1 ppm in the series on Ipomoea; 1 ppm in the series on Xanthium strumarium; 1 ppm with Stellaria media. In [4], the IC50 was found to be 0.6 nM. Moreover, the GR20 with Oryza sativa [6] was 4 ppm.
For the compound `COc1ncc(F)c2nc(NS(=O)(=O)c3c(Cl)cccc3Cl)nn12`, the GR80 with Avena fatua is reported as more than 125 ppm; in the series on Sorghum halepense, more than 125 ppm; in the series with Setaria faberi, more than 125 ppm; with Veronica hederifolia, 19 ppm; in the series with Helianthus it was 19 ppm; in the series on Digitaria sanguinalis, more than 125 ppm. The GR80 with Amaranthus retroflexus is listed as 19 ppm; with Chenopodium album, 19 ppm; in the series on Ipomoea hederacea it was 19 ppm; with Echinochloa crus-galli [5] it was more than 125 ppm; in the series on Fallopia convolvulus, 19 ppm; with Abutilon theophrasti, 19 ppm. The GR80 is given as 19 ppm with Datura stramonium; more than 125 ppm in the series on Alopecurus; 19 ppm in the series on Ipomoea; 19 ppm with Xanthium strumarium; 19 ppm in the series with Stellaria media. In [4], the IC50 came to 12 nM. Also, the GR20 with Oryza sativa [6] is listed as more than 125 ppm.
Regarding `COc1ncc(C)c2nc(NS(=O)(=O)c3c(Cl)cccc3Cl)nn12`, the GR80 in the series on Avena fatua was 250 ppm; in the series on Sorghum halepense, 250 ppm; in the series on Setaria faberi it was 250 ppm; in the series with Veronica hederifolia, less than 15 ppm; in the series on Helianthus it was less than 15 ppm; in the series with Digitaria sanguinalis, 250 ppm. Also, the GR80 is reported as less than 15 ppm in the series on Amaranthus retroflexus; less than 15 ppm with Chenopodium album; less than 15 ppm in the series with Ipomoea hederacea; 250 ppm in the series on Echinochloa crus-galli [5]; less than 15 ppm in the series on Fallopia convolvulus; less than 15 ppm in the series with Abutilon theophrasti. Moreover, the GR80 in the series on Datura stramonium is less than 15 ppm; in the series on Alopecurus, 250 ppm; with Ipomoea it was less than 15 ppm; in the series on Xanthium strumarium, less than 15 ppm; with Stellaria media it was less than 15 ppm. Also, the IC50 in series [4] stood at 7 nM. This compound also returned a GR20 in the series with Oryza sativa [6] of 250 ppm.
With `CCOc1cnc(OC)n2nc(NS(=O)(=O)c3c(Cl)cccc3Cl)nc12`, the GR80 in the series with Avena fatua worked out at 250 ppm; in the series with Sorghum halepense, 250 ppm; in the series on Setaria faberi it was 250 ppm; in the series on Veronica hederifolia it was 216 ppm; in the series with Helianthus it was 216 ppm; in the series on Digitaria sanguinalis it was 250 ppm. Further, the GR80 is reported as 216 ppm in the series on Amaranthus retroflexus; 216 ppm with Chenopodium album; 216 ppm with Ipomoea hederacea; 250 ppm in the series with Echinochloa crus-galli [5]; 216 ppm with Fallopia convolvulus; 216 ppm in the series on Abutilon theophrasti. Besides, the GR80 in the series with Datura stramonium was 216 ppm; with Alopecurus it was 250 ppm; with Ipomoea, 216 ppm; in the series with Xanthium strumarium, 216 ppm; in the series on Stellaria media, 216 ppm. Also, the IC50 in [4] is 2 nM. In the series on Oryza sativa [6], the GR20 came out at 250 ppm.
With `COc1nc(F)cc2nc(NS(=O)(=O)c3c(Cl)cccc3Cl)nn12`, the GR80 in the series on Avena fatua stood at 8 ppm; in the series with Sorghum halepense, 8 ppm; with Setaria faberi it was 8 ppm; with Veronica hederifolia, 62 ppm; in the series on Helianthus, 62 ppm; in the series with Digitaria sanguinalis, 8 ppm. The GR80 with Amaranthus retroflexus is reported as 62 ppm; in the series on Chenopodium album it was 62 ppm; in the series with Ipomoea hederacea it was 62 ppm; with Echinochloa crus-galli [5] it was 8 ppm; in the series on Fallopia convolvulus it was 62 ppm; in the series on Abutilon theophrasti, 62 ppm. Moreover, the GR80 in the series with Datura stramonium is 62 ppm; in the series with Alopecurus it was 8 ppm; in the series with Ipomoea, 62 ppm; in the series with Xanthium strumarium, 62 ppm; in the series on Stellaria media, 62 ppm. Also, the IC50 in [4] is 27 nM. The same compound yielded a GR20 in the series with Oryza sativa [6] of 8 ppm.
With `CCOc1cccc(C(F)(F)F)c1S(=O)(=O)Nc1nc2c(OC)cnc(OC)n2n1`, the GR80 was determined as 191 ppm in the series with Avena fatua; 191 ppm in the series with Sorghum halepense; 1 gAi/ha in the series with Pontederia vaginalis; 191 ppm with Setaria faberi; 2 ppm in the series on Veronica hederifolia; 2 ppm with Helianthus. In addition, the GR80 came out at 191 ppm with Digitaria sanguinalis; 2 ppm in the series with Amaranthus retroflexus; 2 ppm with Chenopodium album; 2 ppm in the series with Ipomoea hederacea; 3 gAi/ha in series [2]; 4 ppm with Echinochloa crus-galli [5]. In addition, the GR80 in the series with Fallopia convolvulus worked out at 2 ppm; in the series on Abutilon theophrasti it was 2 ppm; with Datura stramonium, 2 ppm; in the series on Alopecurus, 191 ppm; in the series on Ipomoea, 2 ppm; in the series on Xanthium strumarium, 2 ppm. Further, the GR80 in the series with Stellaria media came out at 2 ppm; in the series on Echinochloa crus-galli [3] it was 1 gAi/ha. In addition, the GR20 came out at 1 gAi/ha with Oryza sativa [1] and 250 ppm with Oryza sativa [6].
